# Screening results (PubChem)
# Dynein cargo inh: dynein cargo transport inhibition; 3617.4 mouse cells, GR-EGFP nuclear translocation imaging; test concentration mostly 20 µM; stimulated with dexamethasone, 1 µM; hits give low values; z-score, hits read low; 220,000 tested, 0.47% active; AID 1381;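 active = plate z-score of nuclear minus cytoplasmic receptor signal below a set negative limit, without overly bright fluorescence or cell loss, cut at about -3.5 in these data, passing the limit was not always enough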;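 note: z-score of nuclear minus cytoplasmic ring GR-EGFP intensity difference per well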
#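 Also added – dexamethasone, 1.0 µM final · Buffer or medium – tet-free, stripped-serum medium · Schedule – induction 48 h, compound 1 h, agonist 30 min · Detection – formaldehyde fixation, Hoechst nuclear stain, 10x automated fluorescence imaging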
# Autophagy HCS: autophagy modulation, high-content screen | MEF GFP-LC3 puncta imaging; test concentration mostly 10 µM | calls only at 10 µM (by protocol) | 190,000 tested, 0.98% active | AID 463193;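 active = percentage of spot-positive cells more than 3 SD above its plate mean, without a fluorescence outlier flag or 80% toxicity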;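 note: spot-positive cell cutoff set from DMSO-treated cells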
# HCT116 bCat-KO: beta-catenin-lacking colon tumor cell growth suppression; AID 818; HCT116 beta-catenin knockout viability, CellTiter-Glo, 60 h; hits give low values; 140,000 tested, 1.5% active; viability, % at 10 µM;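 active = viability at or under a set limit, the compound median less 4 SD, cut at about 6% in these data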;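 note: 0% = Hyamine 1622 control at 20 µM and 100% = untreated cell control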
# HCT116 PTEN-null: growth suppressors of cells with PTEN tumor suppressor deletion; HCT116 PTEN-null viability, CellTiter-Glo, 60 h; hits give low values; viability, % at 10 µM; 140,000 tested, 1.2% active; AID 827;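 active = viability at or below a set limit, 4 SD under the median of all tested compounds, cut at about 3.7% in these data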;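 note: PTEN knockout HCT116 line with beta catenin targeted HCT116 as companion control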
# L major viab: reduces viability of Leishmania major promastigotes. AID 1063. inhibition, % at 10 µM. 200,000 tested, 9% active. resazurin fluorescence viability; in the data active = inhibition above about 50%;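 note: promastigotes grown with compound for 44 hours at 28 °C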
# Active calls of the source: *; i = inactive; u = inconclusive; x = no result given; + = active, no number. Shown are actives, neighbours in structure and some others; about 9.2% of the full set was active somewhere.
SMILES,Dynein cargo inh,Autophagy HCS,HCT116 bCat-KO,HCT116 PTEN-null,L major viab
O=C(NCc1ccco1)C(c1ccc(F)cc1)N(C(=O)Cc1cccs1)c1cccnc1 (stereo not drawn),-0.34,i,x,x,-1
CCn1c(SCC(=O)Nc2c(C#N)cnn2-c2ccccc2)nnc1-c1cccs1,-0.51,x,x,x,x
COc1ccc(C(C(=O)Nc2ccc(C(C)C)cc2)N(C)C(=O)c2ccc(=O)[nH]c2)cc1 (stereo not drawn),-0.92,i,x,x,-3
Cc1ccc(C)c(/C=C/C(=O)c2ccccc(=O)c2O)c1,0.41,i,12,8,99*
c1ccc(Nc2nc(-c3ccccn3)cs2)cc1,0.47,i,73,69,101*
COCCN1Cc2cccc(C(=O)N3CCN(c4cc(C)ccc4C)CC3)c2C1=O,-0.99,i,84,72,10
COCCNc1nnc(SCC(=O)c2c[nH]c3ccccc23)s1,2.2,i,86,89,-1
Cc1nc2ccccn2c1C(=O)N=Nc1c(O)n(CCC(C)C)c2ccccc12,-0.13,i,24,17,67*
CCCc1nc2ccccc2c(C(=O)OCC(=O)N2CCc3ccccc32)c1CC,0.37,i,63,55,99*
O=C(Nc1nnc(-c2ccc(F)cc2)o1)c1cc(Cl)sc1Cl,-0.87,i,12,6,62*
CCN(CC)C(=O)Oc1cc(=O)n2c3c(cccc13)CCC2,-0.98,i,99,98,-8
COc1cccc(NCc2cc3c(C(C)(C)C)nn(-c4ccccc4)c3[nH]c2=O)c1,-0.65,i,109,98,8
CC(=O)Nc1ccc(S(=O)(=O)N2CCCCC2c2cccnc2)cc1 (stereo not drawn),0.42,i,89,84,3
CC1CCCC(N2C(=O)NC(NC(=O)c3ccco3)(C(F)(F)F)C2=O)C1C (stereo not drawn),1.9,i,84,85,56*
CC(C)S(=O)(=O)CC(=O)c1ccc(Cl)cc1,0.61,i,x,x,-9
Cc1ccc(CN2CCN(CCCc3ccccc3)CC2CCO)cc1 (stereo not drawn),-1.4,i,x,x,87*
Cc1c(NC(=O)c2ccc(-c3ccc([N+](=O)[O-])cc3Cl)o2)c(=O)n(-c2ccccc2)n1C,0.76,i,x,x,16
N#C/C(=C\c1ccc(N2CCCC2)c([N+](=O)[O-])c1)c1nc2ccccc2[nH]1,0.62,i,74,74,6
COc1ccc([N+](=O)[O-])cc1NCc1ccco1,3.1,x,x,x,x
COc1ccc(/C(C)=N\NC(=O)C(c2ccncc2)N2CCOCC2)cc1 (stereo not drawn),-0.42,x,x,x,x
Nc1cc(C(=O)c2ccccc2)ccc1[N+](=O)[O-],0.67,i,x,x,1
COc1ccc(OCC(O)CN2CCCCC2)cc1 (stereo not drawn),0.17,i,106,87,8
O=C(CSc1cccc[n+]1[O-])Nc1cc(S(=O)(=O)N2CCOCC2)ccc1Cl,0.59,i,90,97,68*
CC(=O)Nc1ccc(NC(=O)C2(C)CC2(Cl)Cl)cc1 (stereo not drawn),-0.16,i,x,x,-2
CCCCCCc1cc2cc(-c3nnc(-c4ccccc4OC)o3)c(=O)oc2cc1O,-0.45,u,12,4,45
SMILES,Dynein cargo inh,Autophagy HCS,HCT116 bCat-KO,HCT116 PTEN-null,L major viab
Cc1ccccc1NC(=O)c1ccc([N+](=O)[O-])o1,-1.1,i,x,x,69*
Brc1ccccc1OCCCN1CCOCC1,0.0043,i,99,104,72*
Cc1ccc2[nH]c(=O)c(CN(CCCN3CCOCC3)Cc3nnnn3C3CCCC3)cc2c1,1.5,i,82,92,4
N#CC1=C(N)C2=CCCC[C@H]2[C@H](c2ccc(Br)cc2)C1(C#N)C#N,-1.9,i,52,50,78*
COc1ccc(C(=O)Nc2nc(-c3ccc([N+](=O)[O-])cc3)c(-c3ccccc3)s2)cc1,0.15,i,x,x,68*
N#C/C(=N\Nc1ccccc1)C(=N)N1CCCCC1,-0.34,i,92,94,90*
COc1ccc(CCN(C(=O)C(F)(F)F)C(C(=O)NC2CCCC2)c2cccs2)cc1OC (stereo not drawn),-0.4,i,82,92,59*
FC(F)(F)C1=CC(c2ccccc2)=NCCN1,-0.62,i,100,97,-8
CCN1C(=O)C2C(C1=O)N1C(c3cccs3)C3C(=O)N(CC)C(=O)C3N1C2c1cccs1 (stereo not drawn),-0.15,i,103,93,-5
CN(C)c1ccc(/C=C2\SC(=S)N(Nc3ncc(C(F)(F)F)cc3Cl)C2=O)cc1,-5,+,82,80,-1
COc1ccc(N/C(N)=N/c2nc(CSc3ccc(Cl)cc3)cc(=O)[nH]2)cc1,-0.68,i,78,75,-2
COc1cc(/C=C(/NC(C)=O)C(=O)O)cc(Cl)c1OCc1ccc(Br)cc1,1.1,x,x,x,x
O=C(CO/N=C/c1ccc(OC(F)F)cc1)NC1CCCC1,-0.74,i,x,x,4
CC(CCc1ccccc1)NC(=O)/C=C/c1ccc(Cl)cc1 (stereo not drawn),0.19,i,83,72,52*
Cc1ccc(S(=O)(=O)/C(C#N)=C/c2c(N3CC(C)OC(C)C3)nc3c(C)cccn3c2=O)cc1 (stereo not drawn),-0.6,i,93,104,97*
COc1ccccc1N1CCN(C(=O)c2ccc(CN3CCOCC3)cc2)CC1,0.46,i,x,x,-15
NCCOc1ccc(C2CCCCC2)cc1,2.2,i,x,x,100*
CCOCC(=O)Nc1ccc(OCc2ccccc2)cc1,-0.87,+,x,x,-4
CN1CCCCc2c1nc1ccccc1c2N (tested in a mixture with another compound),-0.76,i,78,80,92*
CC1CCCN(C(=O)CSc2nnc(-c3cccnc3)n2C2CCCCC2)C1 (stereo not drawn),-0.29,i,103,92,-11
COc1ccc(NC(=S)N(CCN(C)C)C(C)c2ccco2)cc1 (stereo not drawn),-0.044,i,89,105,51*
COc1ccc(F)cc1C(=O)C1CCCN(Cc2cn(C)c3ccccc23)C1 (stereo not drawn),0.14,i,x,x,90*
Cc1ccc(N(C(=O)c2nsc(Cl)c2Cl)C(C(=O)NC2CCCC2)c2ccc(O)cc2)cc1C (stereo not drawn),0.55,i,74,70,76*
Cc1ccc(-n2c(N)c(C(=O)Nc3c(C)n(C)n(-c4ccccc4)c3=O)c3nc4ccccc4nc32)cc1C,0.32,i,40,17,79*
CC1(C)Cc2c(c(N3CCOCC3)nc3snc(N)c23)CO1,-1,i,1.9*,1.9*,-1
SMILES,Dynein cargo inh,Autophagy HCS,HCT116 bCat-KO,HCT116 PTEN-null,L major viab
CN(C)CCNC(=O)COc1ccc(Cl)cc1Cl,-0.94,i,101,99,0
Cc1cc2ncn(/N=C/c3cc(Br)ccc3O)c2cc1C,0.92,i,84,89,28
O=C(O)CCC(=O)N1CCN(c2ncccn2)CC1,0.092,x,x,x,x
O=C(Nc1ccc2c(c1)OCO2)OCc1ccccc1,0.99,i,100,91,11
CCOC(=O)c1ccc(NC(=O)CSc2nnc(NC(=O)c3ccc(S(=O)(=O)N4CCOCC4)cc3)s2)cc1,1.9,i,91,95,91*
COc1c(/C=N/Nc2nc(N3CCCCC3)nc(N3CCCCC3)n2)cccc1[N+](=O)[O-],1.8,i,68,58,40
Cc1cc(C)c(NC(=S)NCC2CCN(C(C)c3ccccc3)C2)c(C)c1 (stereo not drawn),-1.4,i,x,x,29
